# Only some compounds are listed: those with a hit (about 4% of all), similar ones and a draw of the others.
# OX1R antag-1: blocks the human orexin 1 receptor; O43613; OX1R-expressing cells, FRET antagonist read-out; inhibition, % at 6.6 µM; 330,000 compounds, 1.8% hits; AID 485270; in the data active = inhibition mostly above about 38%, no sharp cut-off; inactive = mostly below about 40%;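 note: 0% = agonist challenge alone and 100% = reference antagonist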
# TAAR1 agonist: human TAAR1 agonism; CHO RD-HGA16 TAAR1, Fluo-8 calcium fluorescence; vehicle wells 0%, saturating PEA agonist 100%; activation, % at 3 µM; 360,000 compounds, 0.99% hits; AID 624467;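 active = activation above the mean activation of all test compounds in the run plus 3 SD, cut at about 38% in these data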
# Target sequence (Q96RJ0 whole entry, looked up): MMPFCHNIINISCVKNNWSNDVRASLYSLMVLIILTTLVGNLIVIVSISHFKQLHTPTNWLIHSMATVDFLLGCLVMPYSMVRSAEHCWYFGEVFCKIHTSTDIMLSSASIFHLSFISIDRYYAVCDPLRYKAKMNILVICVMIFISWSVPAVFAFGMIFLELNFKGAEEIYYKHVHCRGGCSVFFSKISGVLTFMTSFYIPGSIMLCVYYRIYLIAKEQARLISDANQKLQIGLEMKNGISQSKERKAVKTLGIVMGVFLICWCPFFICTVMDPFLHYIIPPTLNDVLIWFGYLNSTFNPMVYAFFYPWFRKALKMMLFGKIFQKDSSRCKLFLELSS
#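 Test system: RD-HGA16 (CHO) cells co-expressing Gα16 and hTAAR1; dosing: one-point dosing at 3 µM (nominal); timing: 17-24 h seeding, 75 min 37 °C dye, 30 min RT; signal: kinetic Fluo-8 calcium fluorescence; read-out basis: % activation relative to PEA EC100 response; controls: DMSO and PEA EC100; replicates: n 1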
# OX1R antag-2: human HCRTR1 antagonism; inhibition, % at 5 µM; AID 434989; 330,000 compounds, 0.43% hits; CHO/OX1R cells, Fluo-8 calcium fluorescence, orexin A;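 active = inhibition above its plate's threshold, mean inhibition of all tested compounds on the plate plus 3 SD, cut at about 37% in these data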;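 note: 0% = orexin A challenge wells and 100% = SB-334867-A antagonist wells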
# TAAR1 antagonist: antagonists of human TAAR1. CHO RD-HGA16 TAAR1, Fluo-8 calcium fluorescence, antagonist. Q96RJ0. AID 624466. 360,000 compounds, 1.5% hits. inhibition, % at 3 µM;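 active = inhibition above a per-plate cutoff, the mean inhibition of test compounds on that plate plus 3 SD, cut at about 49% in these data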;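 note: 0% = DMSO plus EC80 beta-PEA response and 100% = DMSO alone without agonist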
#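 Test system – hTAAR1-expressing CHO RD-HGA16 cells, Gα16-coupled · Reagent – β-PEA at EC80 concentration, post-compound challenge · Compound dosing – 3 µM, single point · Timing – 140 s kinetic read after compound, 140 s after agonist · Detection – Fluo-8 intracellular calcium dye fluorescence, real-time kinetic reads · Control set – DMSO and EC80 PEA controls · Repeats – n of 1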
# CHO parental Ca: counter-screen: ATP calcium response change in parental CHO cells; 330,000 compounds, 0.63% hits; inhibition, % at 5.6 µM; parental CHO-K1, ATP-induced calcium, Fluo-8 fluorescence;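 active = inhibition above that plate's mean sample inhibition plus 3 SD, cut at about 26% in these data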;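 note: 0% = ATP-challenged DMSO wells and 100% = DMSO wells without ATP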
#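 Assay system – parental CHO cells · Reagent – ATP stimulus · Detection – intracellular calcium via Fluo-8 no-wash fluorescent dye · Evaluation – percent inhibition of ATP-evoked calcium rise, normalized to controls · Controls – ATP wells versus no-ATP DMSO wells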
# OX1R HTRF conf: confirmation of human orexin 1 receptor antagonists, HTRF format; shares compounds with OX1R antag-1; OX1R-expressing cells, HTRF antagonist assay; inhibition, % at 6.6 µM; 1,800 compounds, 49% hits; AID 492964; in the data active = inhibition above about 55%;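 note: CHO cells expressing OX1R stimulated with orexin A at about EC80; 0% = agonist challenge alone and 100% = reference antagonist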
# CHO-K1 HTRF cnt: signal in parental CHO-K1 cells, OX1R antagonist counter-screen; shares compounds with OX1R antag-1; inhibition, % at 6.6 µM; 1,800 compounds, 48% hits; HTRF counterscreen; AID 493232; in the data active = inhibition above about 17%;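 note: 0% = agonist challenge with vehicle and 100% = vehicle alone without agonist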
# Starred values were filed as active, the others as inactive; · = not tested or not shown.
SMILES,OX1R antag-1,TAAR1 agonist,OX1R antag-2,TAAR1 antagonist,CHO parental Ca,OX1R HTRF conf,CHO-K1 HTRF cnt
O=C1N=C(N2C=CC(=C3C=CNC=C3)C=C2)/C(=C/N=NC(=O)c2ccccc2O)S1,108*,0,-11,-9,-12,68*,109*
CCN=C(N/N=C/c1ccc([N+](=O)[O-])cc1)SC,88*,6,-26,-2,5,37,51*
COc1cccc(C(O)c2ncc(-c3ccc(Cl)cc3)[nH]2)c1 (stereo not given),·,8,·,-12,·,·,·
CCN1C(=O)/C(=C2/SC(C)=C(C)N2CC)SC1=S,96*,4,11,-1,-16,84*,7
COc1cc(C(=O)OCC(=O)Nc2sccc2C(N)=O)cc(OC)c1OC,29,22,-4,37,-22,·,·
COc1ccc2nc3sc(C(=O)N4CCN(C)CC4)cc3cc2c1,110*,8,10,9,-4,35,27*
O=C1CC(C(=O)Nc2cccc(F)c2)n2ncnc2N1 (stereo not given),15,2,-2,-12,1,·,·
Cc1ccc(-n2nc(C)c(=O)c(-c3ccccc3)c2NC(=O)C(C)C)cc1,7,0,-6,-39,-24,·,·
CC(C)(C(=O)N1CCC1(C)C(=O)NC1Cc2ccccc2C1)c1ccccc1 (stereo not given),·,3,·,-2,·,·,·
CN(C)CCNC(=O)C(=O)NCC1OCCN1S(=O)(=O)c1ccc([N+](=O)[O-])cc1 (stereo not given),89*,0,-1,-3,-7,41,60*
CCOC(=O)CC1ON(C)C(=O)N1c1ccc([N+](=O)[O-])cc1 (stereo not given),101*,7,-11,-26,-3,26,17
Cc1ccccc1Cn1c(C)nc2ccc([N+](=O)[O-])cc2c1=O,36,3,-23,-29,-12,·,·
COc1ccc(CCNC(=O)c2ccc(NC(=O)CC3SC(N4CCCCC4)=NC3=O)cc2)cc1 (stereo not given),·,1,·,20,·,·,·
O=C(NCc1ccco1)Nc1ccc2nsnc2c1,96*,3,-15,24,-3,25,1
COc1ccc(CN2C[C@H](COCc3ccccc3)Oc3cccc(F)c3S2(=O)=O)cc1,·,2,·,15,·,·,·
Oc1ccc(Cl)cc1CNCc1ccc(C(F)(F)F)cc1,51,26,-16,-7,-9,·,·
O=C(CSCc1ccccc1Br)N/N=C/c1ccccc1C(=O)O,12,15,-18,11,-12,·,·
N#C/C(=C/c1ccc(Br)o1)C(N)=O,79*,11,-11,-1,-12,44,12
COCCCn1cnc2oc3nc4ccccc4nc3c2c1=O,85*,2,-3,10,-4,67*,107*
COC(=O)N1C[C@H](OC(=S)Nc2ccc(OC)cc2OC)[C@H]2C[C@@H]1c1ccccc1O2,·,1,·,-59,·,·,·
O=C1c2ccccc2C(=O)c2[nH]c(=O)[nH]c21,82*,3,-14,-5,-7,71*,109*
[O-][n+]1onc2c3ccnnc3ccc21,150*,8,1,10,-9,50,83*
Cc1cccn2cc(-c3cccc(NC(=O)c4cccs4)c3)nc12,111*,6,-4,-10,-24,93*,-1
Cc1cc(N2C(=O)C=CC2=O)c([N+](=O)[O-])cc1C,20,·,-5,·,4,·,·
CCOC(=O)c1c(C)oc2c1c1c(c3ccccc32)OCN(Cc2ccccn2)C1,84*,4,-5,17,-18,14,4
SMILES,OX1R antag-1,TAAR1 agonist,OX1R antag-2,TAAR1 antagonist,CHO parental Ca,OX1R HTRF conf,CHO-K1 HTRF cnt
Cc1[nH]nc2c1C(c1ccc(F)cc1)N(c1ccccc1)C2=O (stereo not given),·,1,·,-17,·,·,·
O=C(Nc1cccc(C(=O)N2CCOCC2)c1)c1ccccc1Cl,23,3,5,-6,5,·,·
O=C(N/N=C/c1ccccc1[N+](=O)[O-])C(=O)N1CCCC1,92*,4,-15,-9,1,22,26*
Cc1ccc(SCc2c(C(=O)N/N=C/c3ccccc3)nnn2-c2nonc2N)cc1,47,1,22,29,-47,·,·
NC(=O)C1=C[C@@H](c2ccc(Br)cc2)C[C@@H](OCCCCO)O1,10,4,-2,16,-2,·,·
Cc1ccc(S(=O)(=O)N2[C@H](CC(=O)c3ccc(Cl)c(Cl)c3)OC[C@@H]2C)cc1,·,-2,·,-3,·,·,·
N#CCCn1c(O)c(N=NC(=O)CNC(=O)c2cccs2)c2ccccc21,93*,1,-22,0,-8,38,50*
O=C(NN1C(=O)/C(=C/c2cc([N+](=O)[O-])ccc2O)SC1=S)c1ccccc1O,14,·,-9,·,-4,·,·
CCOC(=O)c1ccc(-c2c(C(=O)OCC)oc3cc(O)c(CC)cc3c2=O)o1,83*,11,11,46,-9,27,9
CSC1=NSC2=NC(=O)/C(=C\c3cccs3)C(=N)N12,21,4,-9,2,-6,·,·
COc1ccc(NC(=O)c2cccnc2)c([N+](=O)[O-])c1,123*,4,5,-21,-1,32,16
CC(=O)c1ccc(N(CC(=O)NCc2ccc3c(c2)OCO3)C(=O)c2csnn2)cc1,18,4,-12,-18,-18,·,·
CC(=O)Nc1ccc(/C=C/c2ccc3cccc([N+](=O)[O-])c3n2)cc1,87*,6,8,12,-15,62*,10
CCN1C(=O)/C(=C/N(C(C)=O)c2ccccc2)N(c2ccccc2)C1=S,82*,0,-12,-10,-18,28,16
COc1cccc(/C=C/C(=O)OCC(=O)NC(=O)NC2CCCCC2)c1,-2,10,-33,-20,-18,·,·
Cn1c(=O)c2nc(Cl)c(-c3ccccc3)nc2n(C)c1=O,87*,-1,-16,10,-5,52,80*
CCn1c2ccccc2c2cc(NC(=O)COc3ccccc3OC)ccc21,101*,0,27,25,-16,79*,21*
COCC#Cc1cnc2c(c1)C(=O)N([C@@H](C)CO)C[C@H](C)[C@H](CN(C)C(=O)c1ccc3c(c1)OCO3)O2,·,2,·,-2,·,·,·
COc1ccc(OC)c(C2=CC(=O)C[C@H](c3ccc4c(c3)OCO4)C2)c1,6,4,-26,31,-19,·,·
CN(CC(=O)NCCN1CCCCCC1)S(=O)(=O)c1cccc2nsnc12,80*,-1,-19,5,-20,34,42*
CC1(C)CC(=O)C=C(C(=O)N2CCCC(C(=O)c3cccc(Cl)c3)C2)O1 (stereo not given),9,2,-28,-17,-10,·,·
COc1ccc(CNCCC(c2ccc(OC)cc2)c2ccccc2OC)cc1 (stereo not given),8,17,-23,11,-15,·,·
O=c1cc(-c2ccccc2)oc2c1ccc1ccccc12,·,2,·,15,·,·,·
Nc1nnc(-c2cccc([N+](=O)[O-])c2)s1,111*,6,-4,5,-6,35,40*

# Source: PubChem BioAssay (The Scripps Research Institute Molecular Screening Center)
